Test results published in ChEMBL document CHEMBL1123645, “Phenylephrine derivatives as leukotriene D4 antagonists” (J Med Chem, 1987).
One block for each compound: values may come before it. Active and inactive are the calls of the source. The calls are words filed in the database; no cut-off is given here.

Key:
Cavia porcellus [1] = assay: Inhibition of LTD4 (leukotriene) induced bronchospasm in the guinea pig when administered intraduodenally (50 mg/kg)
Cavia porcellus [2] = assay: Inhibition of LTD4 (leukotriene) induced bronchospasm in the guinea pig when administered perorally at 25 mg/kg; NA means not active; assay type: functional, organism-based; design: dose 25 mg/kg
Method in brief: (§1)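 Guinea pig bronchoconstriction induced by LTD4 or by ovalbumin. Antagonist was dosed orally to awake animals 120 min before the agonist, which is 95 min before anesthetic. […] Single-dose lines give percent inhibition at the stated oral dose.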

Cavia porcellus [3] = assay: Inhibition of LTD4 (leukotriene) induced bronchospasm in the guinea pig when administered intraduodenally at 25 mg/kg
[4] = molecular target: Cysteinyl leukotriene receptor (Homo sapiens) (UniProt Q9Y271+Q9NS75); assay: Inhibition of Ovalbumin (OA) induced bronchospasm in the guinea pig when administered intraduodenally (50 mg/kg); assay type: functional, organism-based; conditions: Cavia porcellus; target entry is the homologue from another species
Method in brief: (§2)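 Guinea pig bronchoconstriction induced by LTD4 or by ovalbumin. Antagonist was given intraduodenally 10 min before the agonist. […] Single-dose lines give percent inhibition at the stated id dose.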

Cavia porcellus [5] = assay: Inhibition of Ovalbumin (OA) induced bronchospasm in the guinea pig when administered intraduodenally at 25 mg/kg; assay type: functional; conditions: route intraduodenal
Method in brief: as §2

Cavia porcellus [6] = assay: Inhibition of Ovalbumin (OA) induced bronchospasm in the guinea pig when administered perorally at 25 mg/kg; assay type: functional; conditions: route oral
Method in brief: as §1

Cavia porcellus [7] = assay: Inhibition of LTD4 (leukotriene) induced bronchospasm in the guinea pig when administered intraduodenally (50 mg/kg); Not active; assay type: functional, organism-based
Method in brief: as §2

Cavia porcellus [8] = assay: Inhibition of LTD4 (leukotriene) induced bronchospasm in the guinea pig when administered intraduodenally (50 mg/kg) NA means not active; assay type: functional, organism-based
Method in brief: as §2

Cavia porcellus [9] = assay: Antagonist activity was determined by the ability to inhibit of ovalbumin induced bronchospasm when administered intraduodenally with respect to LY-171883 compound; assay type: functional; conditions: intraduodenal
Method in brief: as §2

Cavia porcellus [10] = assay: Antagonist activity was determined by the ability to inhibit of ovalbumin induced bronchospasm when administered perorally with respect to LY-171883 compound; assay type: functional; conditions: po
Method in brief: as §1

Cavia porcellus [11] = assay: Relative inhibitory potency against LTD4 (leukotriene D4) induced bronchospasm when administered intraduodenally with respect to LY-171883 compound; assay type: functional
Cavia porcellus [12] = assay: Relative inhibitory potency against LTD4 (leukotriene D4) induced bronchospasm when administered perorally with respect to LY-171883 compound; assay type: functional
Cavia porcellus [13] = assay: Relative inhibitory potency against ovalbumin induced bronchospasm when administered intraduodenally with respect to LY-171883 compound; assay type: functional
Cavia porcellus [14] = assay: Relative inhibitory potency against ovalbumin induced bronchospasm when administered perorally with respect to LY-171883 compound; assay type: functional
Cavia porcellus [15] = assay: Antagonist activity was determined by the ability to inhibit of LTD4 (leukotriene D4) induced bronchospasm when administered intraduodenally with respect to LY-171883 compound; assay type: functional; conditions: intraduodenal
Method in brief: as §2

Cavia porcellus [16] = assay: Antagonist activity was determined by the ability to inhibit of LTD4 (leukotriene D4) induced bronchospasm when administered perorally with respect to LY-171883 compound; assay type: functional; conditions: po
Method in brief: as §1

Cavia porcellus [17] = species on record: Cavia porcellus; assay: Antagonist activity towards LTD4-induced contraction of isolated guinea pig; assay type: functional
Method in brief: (§3)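 Guinea pig tracheal spirals stretched to near-optimal length and equilibrated 1.5 h, washed every 15 min. Indomethacin (5 μM) was present in all tissues. Cumulative LTD4 dose-response curves were recorded isometrically via force transducers. Paired proximal/distal strips from one animal got solvent control or drug. Values are negative log, mean ± SEM, and were compared by Student's t test.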

Cavia porcellus [18] = species on record: Cavia porcellus; assay: relative potency antagonist on LTD4-induced contraction of isolated guinea pig trachea; assay type: functional
Method in brief: as §3

Cavia porcellus [19] = assay: Antagonist activity was determined by the ability to inhibit of LTD4 (leukotriene D4) induced bronchospasm when administered perorally with respect to REV-5901 compound; assay type: functional; conditions: po
Method in brief: as §1

Cavia porcellus [20] = assay: Antagonist activity was determined by the ability to inhibit of ovalbumin induced bronchospasm when administered intraduodenally with respect to REV-5901 compound; assay type: functional; conditions: intraduodenal
Method in brief: as §2

Cavia porcellus [21] = assay: Antagonist activity was determined by the ability to inhibit of ovalbumin induced bronchospasm when administered perorally with respect to REV-5901 compound; assay type: functional; conditions: po
Method in brief: as §1

Cavia porcellus [22] = assay: Relative inhibitory potency against LTD4 (leukotriene D4) induced bronchospasm when administered intraduodenally with respect to REV-5901 compound; assay type: functional
Cavia porcellus [23] = assay: Relative inhibitory potency against LTD4 (leukotriene D4) induced bronchospasm when administered perorally with respect to REV-5901 compound; assay type: functional
Cavia porcellus [24] = assay: Antagonist activity was determined by the ability to inhibit of LTD4 (leukotriene D4) induced bronchospasm when administered intraduodenally with respect to REV-5901 compound; assay type: functional; conditions: intraduodenal
Method in brief: as §2

Cavia porcellus [25] = assay: Relative inhibitory potency against ovalbumin induced bronchospasm when administered perorally with respect to LY-171,883 compound
Cavia porcellus [26] = assay: Antagonist activity was determined by the ability to inhibit of ovalbumin induced bronchospasm when administered per orally; assay type: functional; conditions: po
Method in brief: as §1

Cavia porcellus [27] = assay: Inhibition of Ovalbumin (OA) induced bronchospasm in the guinea pig when administered perorally (50 mg/kg); assay type: functional
Method in brief: as §1

Cavia porcellus [28] = assay: Antagonist activity was determined by the ability to inhibit of ovalbumin induced bronchospasm when administered intraduodenally; assay type: functional; conditions: intraduodenal
Method in brief: as §2

Cavia porcellus [29] = assay: Relative inhibitory potency against LTD4 (leukotriene D4) induced bronchospasm when administered intraduodenally; assay type: functional
Cavia porcellus [30] = assay: Relative inhibitory potency against LTD4 (leukotriene D4) induced bronchospasm when administered per orally; assay type: functional
Cavia porcellus [31] = assay: Relative inhibitory potency against ovalbumin induced bronchospasm when administered intraduodenally; assay type: functional
Cavia porcellus [32] = assay: Relative inhibitory potency against ovalbumin induced bronchospasm when administered per orally; assay type: functional
Cavia porcellus [33] = assay: Antagonist activity was determined by the ability to inhibit of LTD4 (leukotriene D4) induced bronchospasm when administered intraduodenally; assay type: functional; conditions: intraduodenal
Method in brief: as §2

Cavia porcellus [34] = assay: Antagonist activity was determined by the ability to inhibit of LTD4 (leukotriene D4) induced bronchospasm when administered per orally; assay type: functional; conditions: po
Method in brief: as §1

Cysteinyl leukotriene receptor (Homo sapiens), sequence (Q9NS75 whole entry, looked up): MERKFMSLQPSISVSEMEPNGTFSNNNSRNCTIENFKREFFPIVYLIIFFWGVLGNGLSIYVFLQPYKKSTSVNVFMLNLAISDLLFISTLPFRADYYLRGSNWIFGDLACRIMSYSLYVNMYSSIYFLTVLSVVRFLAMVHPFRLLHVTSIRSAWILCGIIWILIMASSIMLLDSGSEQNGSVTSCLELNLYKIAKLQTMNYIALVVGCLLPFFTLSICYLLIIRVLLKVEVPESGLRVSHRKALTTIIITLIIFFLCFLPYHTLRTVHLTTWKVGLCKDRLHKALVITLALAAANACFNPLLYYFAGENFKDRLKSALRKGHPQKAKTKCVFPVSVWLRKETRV
Cysteinyl leukotriene receptor (Homo sapiens), sequence (Q9Y271 whole entry, looked up): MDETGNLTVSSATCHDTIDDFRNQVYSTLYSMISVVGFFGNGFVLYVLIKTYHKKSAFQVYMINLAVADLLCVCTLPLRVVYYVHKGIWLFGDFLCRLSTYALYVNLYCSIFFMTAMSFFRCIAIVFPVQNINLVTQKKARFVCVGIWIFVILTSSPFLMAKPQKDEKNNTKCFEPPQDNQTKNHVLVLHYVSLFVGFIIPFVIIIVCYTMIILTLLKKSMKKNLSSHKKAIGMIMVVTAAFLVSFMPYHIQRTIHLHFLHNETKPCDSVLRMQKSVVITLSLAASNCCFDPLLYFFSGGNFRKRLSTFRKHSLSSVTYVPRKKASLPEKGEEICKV

inhibition (Cavia porcellus [1]): 34%
SMILES: CCN(CC)C(=O)N(CC)C[C@H](O)c1cccc(OCc2ccc3ccccc3n2)c1

inhibition (Cavia porcellus [3]): 82%
SMILES: O=C(NCC(O)c1cccc(OCc2ccc3ccccc3n2)c1)c1cccs1 (stereo not drawn)
inhibition (Cavia porcellus [2]): inactive

inhibition [4]: 50%
inhibition (Cavia porcellus [1]): 31%
SMILES: O=C1OC(c2cccc(OCc3ccc4ccccc4n3)c2)CN1Cc1ccc2ccccc2n1 (stereo not drawn)

inhibition (Cavia porcellus [1]): 21%
SMILES: CN(C[C@H](O)c1cccc(OCc2ccc3ccccc3n2)c1)C(=O)N(c1ccccc1)c1ccccc1

inhibition (Cavia porcellus [3]): 83%
SMILES: O=S(=O)(NCC(O)c1cccc(OCc2ccc3ccccc3n2)c1)C(F)(F)F (stereo not drawn)
inhibition in vivo at 25 mg/kg (Cavia porcellus [5]): 29%
inhibition in vivo at 25 mg/kg (Cavia porcellus [6]): -53%

inhibition (Cavia porcellus [3]): 11%
SMILES: c1ccc(C2=NCC(c3cccc(OCc4ccc5ccccc5n4)c3)O2)cc1 (stereo not drawn)

SMILES: CN1CC(c2cccc(OCc3ccc4ccccc4n3)c2)OC1=S (stereo not drawn)
inhibition (Cavia porcellus [7]): inactive

inhibition (Cavia porcellus [3]): 66%
SMILES: O=C1NCC(c2cccc(OCc3ccc4ccccc4n3)c2)O1 (stereo not drawn)

inhibition (Cavia porcellus [3]): 25%
SMILES: CCOC(=O)CC(=O)NCC(O)c1cccc(OCc2ccc3ccccc3n2)c1 (stereo not drawn)

inhibition [4]: 20%
inhibition (Cavia porcellus [1]): 71%
SMILES: CCOC(=O)N(C)C[C@H](O)c1cccc(OCc2ccc3ccccc3n2)c1

inhibition (Cavia porcellus [3]): 41%
SMILES: C#CCN(C)C[C@H](O)c1cccc(OCc2ccc3ccccc3n2)c1

inhibition (Cavia porcellus [1]): 31%
SMILES: CN(C[C@H](O)c1cccc(OCc2ccc3ccccc3n2)c1)C(=O)c1ccncc1

inhibition (Cavia porcellus [3]): 77%
SMILES: CCOC(=O)CC1=NCC(c2cccc(OCc3ccc4ccccc4n3)c2)O1 (stereo not drawn)

inhibition (Cavia porcellus [1]): 65%
SMILES: CN1CC(c2cccc(OCc3nc4ccccc4n3C)c2)OC1=O (stereo not drawn)
inhibition in vivo at 25 mg/kg (Cavia porcellus [5]): 68%

SMILES: NCC(O)c1cccc(OCc2ccc3ccccc3n2)c1 (stereo not drawn)
inhibition (Cavia porcellus [1]): 23%

SMILES: CN1CC(c2cccc(OCc3nc4ccccc4s3)c2)OC1=O (stereo not drawn)
inhibition (Cavia porcellus [8]): inactive

SMILES: CCCc1c(OCCCCc2nnn[nH]2)ccc(C(C)=O)c1O [TOMELUKAST]
ED50 (Cavia porcellus [9]): 19 mg/kg
ED50 (Cavia porcellus [10]): 38 mg/kg
Potency (Cavia porcellus [11]): 1
Potency (Cavia porcellus [12]): 1
Potency (Cavia porcellus [13]): 1
Potency (Cavia porcellus [14]): 1
ED50 (Cavia porcellus [15]): 6 mg/kg
ED50 (Cavia porcellus [16]): 32 mg/kg
pkb (Cavia porcellus [17]): 6.55
Potency (Cavia porcellus [18]): 1

SMILES: CCCCCC(O)c1cccc(OCc2ccc3ccccc3n2)c1 (stereo not drawn) [REV-5901]
ED50 (Cavia porcellus [19]): 52 mg/kg
ED50 (Cavia porcellus [20]): 47 mg/kg
ED50 (Cavia porcellus [21]): 87 mg/kg
Potency (Cavia porcellus [22]): 8.5
Potency (Cavia porcellus [23]): 1.6
ED50 (Cavia porcellus [24]): 51 mg/kg
pkb (Cavia porcellus [17]): 5.64
Potency (Cavia porcellus [18]): 8
Potency (Cavia porcellus [25]): 2.3

inhibition [4]: 75%
SMILES: CCN(CC)C(=O)N(C)C[C@H](O)c1cccc(OCc2ccc3ccccc3n2)c1
ED50 (Cavia porcellus [26]): 55 mg/kg
Inhibition (Cavia porcellus [27]): 25%
ED50 (Cavia porcellus [28]): 20 mg/kg
Potency (Cavia porcellus [29]): 1.5
Potency (Cavia porcellus [30]): 1.8
Potency (Cavia porcellus [31]): 1.1
Potency (Cavia porcellus [32]): 1.4
ED50 (Cavia porcellus [33]): 9 mg/kg
ED50 (Cavia porcellus [34]): 56 mg/kg
pkB (Cavia porcellus [17]): 5.22
Potency (Cavia porcellus [18]): 23
